KDM4C inh – inhibitors of GASC-1 (KDM4C) histone demethylase, primary screen, biochemical, single concentration HTS | 0.15% of 96,000 active | inhibition, % at 12.5 µM | GST-KDM4C 2-372, H3K9me3 peptide, LANCE TR-FRET | Lysine-specific demethylase 4C (Homo sapiens), Q9H3R0;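 active = mean replicate inhibition above about 25%, with at least 55% of replicates also reaching it, limit read from the data, passing the limit was not always enough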
Target sequence (Q9H3R0 2-372 limits assumed): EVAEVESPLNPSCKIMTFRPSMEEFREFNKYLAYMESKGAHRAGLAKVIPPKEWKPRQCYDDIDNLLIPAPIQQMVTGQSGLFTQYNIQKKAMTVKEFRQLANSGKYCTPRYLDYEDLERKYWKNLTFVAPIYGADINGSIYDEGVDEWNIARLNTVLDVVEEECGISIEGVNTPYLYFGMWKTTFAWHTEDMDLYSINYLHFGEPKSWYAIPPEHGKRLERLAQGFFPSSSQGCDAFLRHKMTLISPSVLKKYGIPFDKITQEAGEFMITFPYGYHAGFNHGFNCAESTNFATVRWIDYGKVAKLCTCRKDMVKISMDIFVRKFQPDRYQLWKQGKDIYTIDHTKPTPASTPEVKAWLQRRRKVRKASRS
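System: N-terminal GST-fused human GASC-1 (KDM4C) fragment, residues 2-372; amount: enzyme final amount 10 nM; incubation: reaction 30 min RT, detection step 1 h RT; medium: HEPES buffer, pH 7.5, plus ascorbate; technique: LANCE TR-FRET, Eu antibody, ULight-streptavidin, EDTA, ex 340 nm, em 618/671 nm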
T cruzi growth – T. cruzi intracellular proliferation inhibitors, primary screen, cell-based, beta-gal Tulahuen parasites, NIH3T3 host, luminescence. T. cruzi beta-gal in NIH3T3, GalScreen luminescence, 90 h. AID 624255, 2012. 5.9% of 77,000 active. inhibition, % at 8.34 µM;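 active = mean inhibition above about 93%, with at least 55% of replicates each passing it, limit read from the data, passing the limit was not always enough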
IDH1 mut inh – inhibitors of IDH1 R132H reductase, primary screen, biochemical, plate reader, single point. AID 624101, 2012. 0.18% of 70,000 active. Isocitrate dehydrogenase [NADP] cytoplasmic (Homo sapiens), O75874. diaphorase/resazurin fluorescence, 60 min. inhibition, % at 10 µM; in the data active = inhibition above about 34%
Pf Dd2 inh – P. falciparum Dd2 growth inhibitors, primary screen, SYBR Green fluorescence, single dose replicates; 72 h; active compounds read low; activity change, % at 10 µM; 2.3% of 94,000 active; in the data active = activity change below about -80%
Large screens that a line does not name were inactive. A selection: hits, their analogues and other compounds. The true share with any hit is near 5.8%.

COc1ccccc1-c1ccccc1[C@H]1[C@H](C#N)N(C(=O)C2CCC2)[C@H]1CO	Pf Dd2 inh -85 (no result: T cruzi growth, IDH1 mut inh)
O=C(c1ccc(F)cc1)N1CCCCN2[C@H](C1)[C@@H](c1ccc(-c3ccccc3)cc1)[C@@H]2CO	none (no result: IDH1 mut inh)
CCCC#Cc1cnc2c(c1)C(=O)N([C@H](C)CO)C[C@H](C)[C@@H](CN(C)C(=O)Nc1ccccc1OC)O2	none (no result: IDH1 mut inh)
CC(=O)N(C)C[C@@H]1Oc2cc(Br)ccc2S(=O)(=O)N([C@@H](C)CO)C[C@@H]1C	KDM4C inh 42
COc1ccc(-c2ccc(C3[C@@H]4CN(Cc5cccc(OC)c5)C[C@H]3N4)cc2)cc1 (some centres not stated)	none (no result: T cruzi growth, IDH1 mut inh)
COc1ccc(-c2ccccc2[C@H]2[C@@H](C#N)N(C(=O)NC(C)C)[C@H]2CO)cc1	Pf Dd2 inh -87 (no result: T cruzi growth, IDH1 mut inh)
C[C@H](CO)N1C[C@H](C)[C@@H](CN(C)Cc2ccc(C(=O)Nc3ccccc3N)cc2)Oc2ccc(NC(=O)Cc3ccccc3)cc2C1=O	none
C[C@@H]1CN([C@@H](C)CO)C(=O)c2cc(NC(=O)Nc3cccc4ccccc34)ccc2O[C@@H]1CN(C)S(=O)(=O)c1ccc(Cl)cc1	none
COc1cccc(C#Cc2ccc([C@@H]3[C@H](C#N)N(C(=O)C4CCC4)[C@H]3CO)cc2)c1	none (no result: IDH1 mut inh)
O=C(Nc1ccccc1)N1CCCCN2[C@@H](CO)[C@@H](c3ccc(C#CC4CC4)cc3)[C@@H]2C1	none (no result: IDH1 mut inh)
COc1ccc(S(=O)(=O)Nc2ccc3c(c2)C(=O)N([C@H](C)CO)C[C@H](C)[C@@H](CN(C)S(=O)(=O)c2ccc(OC)cc2)O3)cc1	Pf Dd2 inh -86 (no result: T cruzi growth)
COc1ccc2c3c([nH]c2c1)[C@H](CO)N(C(=O)C1CCCC1)CC31CCN(Cc2nccs2)CC1	Pf Dd2 inh -83 (no result: T cruzi growth, IDH1 mut inh)
Cc1ccc(S(=O)(=O)N(C)C[C@H]2OCCCC[C@H](C)Oc3ccc(NC(=O)C4CCCCC4)cc3C(=O)N([C@H](C)CO)C[C@H]2C)cc1	Pf Dd2 inh -85
C[C@@H]1CN([C@H](C)CO)C(=O)c2cc(NC(=O)Nc3ccccc3)ccc2O[C@@H](C)CCCCO[C@@H]1CN(C)S(=O)(=O)c1ccc(Cl)cc1	Pf Dd2 inh -86.4
Cc1ccc(S(=O)(=O)N(C)C[C@H]2OCCCC[C@@H](C)Oc3ccc(NC(=O)c4ccncc4)cc3C(=O)N([C@@H](C)CO)C[C@H]2C)cc1	none (no result: T cruzi growth, IDH1 mut inh)
C[C@@H]1CCCCO[C@@H](CN(C)CC2CCCCC2)[C@H](C)CN([C@H](C)CO)C(=O)c2cc(NC(=O)Nc3cccc4ccccc34)ccc2O1	Pf Dd2 inh -89
CC(C)NC[C@@H]1[C@@H](c2ccc(C3=CCCCC3)cc2)[C@@H](CO)N1C(=O)CC1CC1	Pf Dd2 inh -83 (no result: KDM4C inh, T cruzi growth, IDH1 mut inh)
C[C@@H]1CN([C@H](C)CO)C(=O)c2cc(NC(=O)Nc3ccc4c(c3)OCO4)ccc2O[C@@H](C)CCCCO[C@@H]1CN(C)S(=O)(=O)c1ccc(Cl)cc1	Pf Dd2 inh -87.8
N#C[C@@H]1[C@H](c2ccc(C3=CCCCC3)cc2)[C@H](CO)N1C(=O)NC1CCCC1	Pf Dd2 inh -83 (no result: T cruzi growth, IDH1 mut inh)
C[C@@H]1CN([C@H](C)CO)C(=O)c2c(c3ccccc3n2C)-c2ccccc2CO[C@H]1CN(C)C(=O)[C@H](C)c1ccccc1	Pf Dd2 inh -84 (no result: T cruzi growth, IDH1 mut inh)
CC(C)c1cn(CC[C@H]2CC[C@H](NC(=O)C3CCC3)[C@H](CO)O2)nn1	none (no result: T cruzi growth)
COc1cc(C)nc2nc(S(C)(=O)=O)nn12	none (no result: KDM4C inh, T cruzi growth, Pf Dd2 inh)
COCC#Cc1ccc2c(c1)O[C@H](CN(C)Cc1ccccc1F)[C@H](C)CN([C@H](C)CO)S2(=O)=O	none
C[C@H]1CCCCO[C@H](CN(C)CC2CCCCC2)[C@@H](C)CN([C@@H](C)CO)C(=O)c2cc(NC(=O)Nc3cccc4ccccc34)ccc2O1	Pf Dd2 inh -85 (no result: IDH1 mut inh)
C/C=C/c1ccc([C@H]2[C@@H](CNC(=O)C3CC3)N(C(=O)CC)[C@H]2CO)cc1	none (no result: IDH1 mut inh)
COc1ccc(NC(=O)N(C)C[C@H]2OCc3ccccc3-c3c(n(C)c4ccccc34)C(=O)N([C@@H](C)CO)C[C@@H]2C)c(OC)c1	Pf Dd2 inh -85 (no result: IDH1 mut inh)
C[C@H](CO)N1C[C@H](C)[C@H](CN(C)S(=O)(=O)c2ccccc2)Oc2ccc(NC(=O)Cc3cn(C)c4ccccc34)cc2C1=O	Pf Dd2 inh -93 (no result: KDM4C inh, IDH1 mut inh)
C[C@@H]1CN([C@H](C)CO)C(=O)c2cc(NC(=O)c3ccccc3)ccc2O[C@@H](C)CCCCO[C@H]1CN(C)C(=O)Nc1ccc(F)cc1	none (no result: IDH1 mut inh)
CCCN1C[C@H](C)[C@H](OC)CN(C)C(=O)c2ccc(NC(=O)Nc3cccc(F)c3)cc2OC[C@@H]1C	none
CCCc1cn(CC[C@H]2CC[C@@H](NS(=O)(=O)c3ccc(-c4ccccc4)cc3)[C@H](CO)O2)nn1	Pf Dd2 inh -94
COc1ccc2c3c([nH]c2c1)[C@H](CO)N(Cc1nccs1)CC31CN(Cc2cccnc2)C1	Pf Dd2 inh -88 (no result: T cruzi growth, IDH1 mut inh)
O=C(O)C[C@@H]1C[C@H]2c3cc(NS(=O)(=O)c4ccccc4)ccc3O[C@H]2[C@@H](CO)O1	none
CCCC#Cc1cnc2c(c1)C(=O)N([C@@H](C)CO)C[C@@H](C)[C@H](CN(C)C(=O)Nc1cc(F)ccc1F)O2	Pf Dd2 inh -83.4 (no result: T cruzi growth)
C[C@@H]1CN([C@H](C)CO)C(=O)c2cc(NS(=O)(=O)c3cccs3)ccc2O[C@H]1CN(C)Cc1ccc(-c2ccccc2)cc1	none
O=C([C@H]1N[C@H]2c3ccc(C4=CCCCC4)c(=O)n3C[C@H]2[C@@H]1CO)N1CCC(Cc2ccccc2)CC1	none (no result: IDH1 mut inh, Pf Dd2 inh)
CO[C@H]1CN(C)C(=O)c2cc(NC(=O)Nc3ccc(C(F)(F)F)cc3)ccc2OC[C@H](C)NC[C@H]1C	Pf Dd2 inh -87.9
C[C@@H]1CN([C@H](C)CO)C(=O)c2c(c3ccccc3n2C)-c2ccccc2CO[C@@H]1CN(C)C(=O)Nc1cccc(C(F)(F)F)c1	Pf Dd2 inh -84 (no result: T cruzi growth, IDH1 mut inh)
O=C(C[C@@H]1CC[C@H](NS(=O)(=O)c2cccc(F)c2)[C@@H](CO)O1)NCc1ccc2c(c1)OCO2	none
COc1ccccc1-c1ccc(C2[C@H]3CNC[C@@H]2N3S(=O)(=O)c2ccc(F)cc2)cc1 (some centres not stated)	none (no result: T cruzi growth, IDH1 mut inh)
COc1cccc(C#Cc2ccc([C@H]3[C@@H](CO)N(C(=O)C4CCCCC4)[C@H]3C#N)cc2)c1	Pf Dd2 inh -95
COc1ccc2c3c([nH]c2c1)[C@H](CO)N(Cc1ccc(Cl)cc1)CC31CCN(Cc2nccs2)CC1	Pf Dd2 inh -93 (no result: T cruzi growth, IDH1 mut inh)
N#Cc1cccc(-c2ccc3c(c2)[C@H]2[C@H](CCN2Cc2cncnc2)[C@H](CO)N3)c1	none (no result: IDH1 mut inh)

Bioassay records from PubChem.
